# Diaphorase inh – diaphorase inhibition or chemical oxidation counter-screen; inhibition, % at 20 µM; diaphorase resazurin-to-resorufin fluorescence, NADH, 16 min; bacterial (C. kluyveri) enzyme, not human; actives 0.69% (n = 190,000);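 active means primary screen inhibition at 20 µM above a set limit, cut at about 50% in these data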;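 further: plate controls were DMSO with full reaction for no effect and wells lacking NADH for full effect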
#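 Detection: fluorescence of resorufin formed from resazurin, Ex 544/Em 590 nm; test system: Clostridium kluyveri diaphorase enzyme; amount: 0.14 U/mL diaphorase, enzyme working solution; times: 16-min room-temperature incubation before reading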
# PMI activator – phosphomannose isomerase (human) activation; activation factor at 20 µM; purified human PMI, coupled resazurin fluorescence, 20 min; hits give high values; 1 = vehicle control, 0 substrate-free wells; actives 0.005% (n = 190,000); P34949;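 active means activation factor of 2 or more at 20 µM, relative to plate controls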
# Target sequence (P34949 whole entry, looked up): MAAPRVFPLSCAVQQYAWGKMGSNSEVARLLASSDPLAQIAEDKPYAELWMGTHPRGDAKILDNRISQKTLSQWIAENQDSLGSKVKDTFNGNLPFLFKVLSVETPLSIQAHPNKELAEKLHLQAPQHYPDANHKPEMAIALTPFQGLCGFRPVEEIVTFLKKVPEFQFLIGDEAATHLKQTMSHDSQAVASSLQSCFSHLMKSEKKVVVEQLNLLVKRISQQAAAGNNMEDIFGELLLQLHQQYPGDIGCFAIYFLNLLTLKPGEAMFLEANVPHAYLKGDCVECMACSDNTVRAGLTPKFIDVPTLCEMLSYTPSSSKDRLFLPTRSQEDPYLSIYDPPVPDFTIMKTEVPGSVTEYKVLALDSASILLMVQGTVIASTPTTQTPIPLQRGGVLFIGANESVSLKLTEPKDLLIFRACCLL
# PMI act satM6P – activators of human phosphomannose isomerase at near-saturating mannose 6-phosphate | coupled PMI enzyme assay, resazurin fluorescence, 20 min; hits give high values; 1 = untreated enzyme, 0 = substrate-free blank | activation factor at 20 µM | actives 0.34% (n = 190,000);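 active means activation factor of 2 or more at 20 µM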
#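 Material: human phosphomannose isomerase with PGI, G6PDH, diaphorase coupling enzymes. Quantity: 15 ng/mL PMI. Medium: HEPES pH 7.4 buffer with MgCl2 and Tween-20. Reagent: Near-saturating mannose-6-phosphate, 1.0 mM. Compound: 20 µM single dose. Times: enzyme reaction with compound 20 min at room temperature. Detection: resorufin fluorescence at Ex 544/Em 590 nm.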
# Diaph act CS – activates diaphorase or chemically reduces, flagging diaphorase assay artifacts; Diaphorase/resazurin coupled assay, resorufin fluorescence, 16 min; hits give high values; 1 = vehicle wells, 0 = NADH-free wells; actives 0.005% (n = 190,000); AID 1229; activation factor at 20 µM;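 active means diaphorase activity raised at least twofold by the compound at 20 µM; inactive means activation factor below 2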
#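 Assay system: bacterial diaphorase enzyme (C. kluyveri) / Input: enzyme 0.07 U/mL final / Medium: 50 mM HEPES pH 7.4 with 4.542 mM MgCl2, 0.005% Tween 20 / Doses: single compound dose of 20 µM, 1% DMSO final / Incubation: 16 min enzyme reaction, ambient temperature / Signal: fluorescence, excitation 544 nm and emission 590 nm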
# G6PDH counter – L. mesenteroides G6PDH inhibition counter-screen; Purified L. mesenteroides G6PDH, diaphorase/resazurin coupled fluorescence, 45 min; inhibition, % at 5 µM; actives 0.12% (n = 200,000); AID 1020; in the data active means inhibition above about 50%
# * = called active by the depositor. This is a sample that favours compounds with a hit; in the whole collection about 1.1% have one here.
SMILES,Diaphorase inh,PMI activator,PMI act satM6P,Diaph act CS,G6PDH counter
CCN1N=C(c2cc(Cl)sc2Cl)CSC1=O,3,1,1,1,5
CCOC(=O)Cc1csc(NC(=O)NC2(C(F)(F)F)Oc3cc(Cl)c(Cl)cc3O2)n1,47,0.4,0.5,0.5,51*
CCOC(=O)C1=C(O)/C(=C/c2ccc(OCC(=O)O)c(OCC)c2)SC1=Nc1ccc(C)cc1,62*,1,0.9,0.4,15
COc1ccc(C2CC(=O)N3CN(c4ccc(C)c(Cl)c4)CSC3=C2C#N)cc1OC (stereo not given),60*,0.9,1.3,0.4,18
Oc1ccc(/C=N/n2cc(-c3ccccc3)[nH]c2=S)cc1,53*,0.9,0.9,0.5,-12
O=C(NNC(=S)NC(=O)c1cccnc1)c1ccccc1,24,0.8,0.9,0.8,8
CCOC(=O)C1=C(C)N=C2c3ccccc3C(=O)C2C1c1ccc(Cl)cc1 (stereo not given),11,0.9,1,0.9,3
O=C(NCCc1ccccc1)c1ccc2nc(-c3ccco3)c(-c3ccco3)nc2c1,49,1.1,1.1,0.5,25
O=C(CCCc1cccs1)N1CCN(S(=O)(=O)c2ccccc2Br)CC1,15,1,1,0.8,1
O=C(Nc1ccc(Cl)cc1)[C@@H]1[C@@H]2C(=O)N(c3ccc(Cl)cc3)C(=O)[C@@H]2[C@H]2C=CC=NN21,14,1.6,1.9,0.9,2
CC(=O)N1CCN(C(=O)COc2ccc(Br)cc2)CC1,-1,0.9,1,1,1
CC1(C)CSC(=S)N1S(=O)(=O)c1ccccc1,12,0.9,0.9,0.9,4
COc1ccc(N2CCN(C(=O)c3cccc(Br)c3)CC2)c([N+](=O)[O-])c1,28,0.8,0.9,0.7,0
COc1cccc2c1C(=O)C=C(C)C2=O,0,1,0.5,1,54*
O=C(Nc1nc2ccccc2s1)C1=NN(c2ccccc2)C(=O)CC1,21,0.9,0.9,0.8,-16
Nc1scc2c(C(=O)N/N=C/c3ccc(Cl)cc3)nn(-c3ccccc3)c(=O)c12,75*,0.3,0.4,0.2,20
O=C(N/N=C/c1cc(Br)cc(Br)c1O)c1ccncc1,52*,1,1.2,0.5,-10
CSc1nncc(/C(C)=N\Nc2cccc(C)c2)n1,1,1.5,2.4*,1,6
COc1cccc(/C=N/Nc2ccc(C(=O)O)cc2)c1O,10,1.6,1.6,0.9,-4
Cc1cc2nc3c(=O)n(C4CCCCC4)c(=O)[nH]c3nc2cc1N,60*,0.5,0.4,0.4,30
Oc1ccc2[nH]ccc2c1,25,0.9,0.6,0.7,56*
CC(=O)NC(c1cccs1)c1cc([N+](=O)[O-])c2cccnc2c1O (stereo not given),44,0.9,0.6,0.6,61*
COc1cccc(C(=O)NC2CC3CCCC(C2)N3CC(=O)Nc2ccccc2)c1 (stereo not given),58*,0.8,1,0.4,11
CSc1cnn(Cc2ccccc2)c(=O)c1SCc1ccccc1,17,1.6,2.5*,0.8,-3
N#Cc1cc2cc3c(cc2nc1SCC(=O)OC1CCCCC1)OCO3,7,1,0.9,0.9,5
SMILES,Diaphorase inh,PMI activator,PMI act satM6P,Diaph act CS,G6PDH counter
COc1ccc(N2CSC3=C(C#N)C(c4cc(OC)ccc4OC)CC(=O)N3C2)c(OC)c1 (stereo not given),57*,0.5,0.4,0.4,50*
CCOC(=O)C1=C(Cc2ccc(Cl)cc2)C(=O)c2ccccc2C1=O,37,1.2,1.6,0.6,55*
CCN(Cc1ccncc1)Cc1c(O)ccc2ccccc12,64*,0.5,0.3,0.4,28
Cc1cc(=O)c(C(=O)O)nn1-c1ccccc1,6,1,0.9,0.9,6
O=c1c2oc3ccccc3c2[nH]c(=S)n1-c1ccc(F)cc1,59*,1.4,1,0.4,-1
COc1ccccc1NC(=O)c1cc(C)nc2ccccc12,63*,1,1.1,0.4,3
CCOP(=O)(OCC)c1nc(-c2ccc(C)cc2)oc1NCc1ccccc1,27,0.9,0.9,0.7,-1

# From PubChem BioAssay
